RGS4 inh = inhibitors of human RGS4. AID 463165. B-score at 10 µM. actives 0.45% (n = 310,000). P49798. HEK293 M3R/RGS4 inducible, Fluo-4 calcium flux; hits give high values; triggered by carbachol at its EC20;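 active = B-score, a plate-corrected calcium signal, over three deviations above library mean, with baseline fluorescence within five deviations of library mean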;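 note: RGS4 expression induced by doxycycline in cells with stable M3 receptor; B-score is computed from the integrated fluorescence ratio over baseline after carbachol; higher B-score means a larger calcium signal and so more RGS4 inhibition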
Target sequence (P49798 whole entry, looked up): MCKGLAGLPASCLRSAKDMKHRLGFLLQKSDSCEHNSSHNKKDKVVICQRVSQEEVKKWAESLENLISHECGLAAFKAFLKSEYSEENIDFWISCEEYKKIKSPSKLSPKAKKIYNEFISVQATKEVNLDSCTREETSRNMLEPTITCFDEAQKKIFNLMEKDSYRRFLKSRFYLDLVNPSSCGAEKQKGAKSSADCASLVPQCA
MrgX1 allo act = human MrgX1 positive allosteric modulation, primary screen; actives 0.63% (n = 310,000); MrgX1-HEK293, Fluo-4 calcium flux, FDSS; hits give high values; B-score at 10 µM; AID 588675;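 active = plate-corrected calcium response at least 3 library SD above typical, normal starting fluorescence, not activating the receptor alone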;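 note: compound read alongside a low EC10 to EC30 dose of BAM8-22 agonist; peak minus trough fluorescence over baseline measured at the second addition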
Target sequence (Q96LB2 whole entry, looked up): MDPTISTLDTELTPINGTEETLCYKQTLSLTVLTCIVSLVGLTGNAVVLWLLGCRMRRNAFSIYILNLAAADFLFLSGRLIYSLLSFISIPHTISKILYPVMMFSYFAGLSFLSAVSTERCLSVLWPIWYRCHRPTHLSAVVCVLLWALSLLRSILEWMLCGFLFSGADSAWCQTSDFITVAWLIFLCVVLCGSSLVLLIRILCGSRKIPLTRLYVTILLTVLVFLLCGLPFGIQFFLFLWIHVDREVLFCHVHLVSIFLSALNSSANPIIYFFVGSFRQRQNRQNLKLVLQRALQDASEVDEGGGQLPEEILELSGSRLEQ
MrgX1 ag = human MrgX1 receptor agonism, primary screen. Q96LB2. MrgX1-HEK293 cells, Fluo-4 calcium fluorescence, agonist mode; hits give high values. B-score at 10 µM. actives 0.44% (n = 310,000). AID 588627;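 active = calcium response B-score plate-corrected fluorescence ratio at least 3 library SD, with starting fluorescence B-score inside 5 SD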
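System: HEK293 cells stably expressing human MrgX1 receptor; Dosing: test compound in the initial addition of three; Schedule: overnight plating, then 30 min 37 °C plus 30 min room-temperature dye loading; Detection: kinetic calcium dye fluorescence, Fluo-4 NW; Controls: per-plate positive and negative controls for Z′ factor.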
RGS4 pot = potentiators or activators of RGS4; actives 0.92% (n = 310,000); HEK293 M3R/inducible RGS4, carbachol calcium flux Fluo4; hits give low values; B-score at 10 µM; AID 463111;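 active = B-score of the integrated calcium signal more than 4 SD below the library mean, with starting fluorescence not abnormally high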;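 note: negative B-score means reduced calcium response which marks RGS4 activation or potentiation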
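Assay system: Inducible-RGS4 HEK293 cells carrying M3 receptor | Schedule: Compound preincubation 20 min at room temperature before agonist | Signal: Kinetic calcium fluorescence imaging with Fluo4-AM dye, 2 µM | Read-out basis: B score from integrated fluorescence ratio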
MrgX1 antag = human MrgX1 receptor antagonism, primary screen; Q96LB2; MRGX1-HEK293 calcium flux, Fluo-4, BAM8-22 antagonism; hits give low values; B-score at 10 µM; actives 1.3% (n = 310,000); AID 588676;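 active = calcium-response B-score plate-corrected more than 3 library SD below zero, starting fluorescence within 5 deviations, no agonist response on first addition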;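 note: peak minus trough fluorescence over baseline after final BAM8-22 challenge near maximal dose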
RGS4 activ val = confirmation of RGS4 activators; actives 89% (n = 1,100); HEK293 M3R/RGS4 inducible, carbachol calcium flux Fluo4; shares compounds with RGS4 pot; inhibition, % at 10 µM; AID 602282;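 active = inhibition above 3 SD of the buffer control wells, cut at about 41% in these data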;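 note: signal is the integrated peak-minus-minimum Fluo4 fluorescence over baseline ratio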
RGS4 act ctr = RGS4 activator counter-screen hit in non-induced cells; shares compounds with RGS4 pot; AID 602283; inhibition, % at 10 µM; actives 82% (n = 1,100); HEK293 M3R non-induced RGS4, Fluo4 calcium flux; after carbachol challenge at its EC90;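 active = inhibition exceeding 3 SD of buffer-only control wells, cut at about 26% in these data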;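 note: percent drop in integrated peak-minus-baseline over baseline Fluo4 ratio after carbachol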
MrgX1 ag confirm = human MrgX1 agonism, re-confirmation screen. shares compounds with MrgX1 ag. MrgX1-HEK293, Fluo-4 calcium fluorescence, FDSS. activation, % at 10 µM. actives 78% (n = 600);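 active = calcium signal rise, corrected for plate position, at least 3 library SD high, with starting brightness within 5 such deviations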
MrgX1 PAM conf = human MrgX1 positive allosteric modulation, re-confirmation | shares compounds with MrgX1 allo act | MrgX1-HEK293, Fluo-4 calcium fluorescence, FDSS | activation (ratio percentage), % at 10 µM | actives 13% (n = 1,200) | AID 602413;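 active = ratio at least 3 SD above the weak peptide control, stable starting fluorescence, no direct agonism earlier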;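 note: compound followed by low BAM8-22 agonist challenge near EC20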
MrgX1 antag conf = confirmation of human MrgX1 receptor antagonists. remaining BAM8-22 calcium response % of control (hits give low values), % at 10 µM. MrgX1-HEK293, BAM8-22 calcium flux, Fluo-4; hits give low values. shares compounds with MrgX1 antag. actives 19% (n = 2,300);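 active = remaining agonist calcium response no higher than 100% minus 3 SD of agonist-only control wells, with starting fluorescence near control levels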;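 note: agonist BAM8-22 given at a near maximal EC90 to ECmax level; peak minus minimum fluorescence divided by baseline after agonist addition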
HEK293 Ca flux = counter-screen for MrgX1 antagonists: effect in parental HEK293 cells | actives 2% (n = 4,000) | Fluo-4 calcium fluorescence, FDSS | fluorescence ratio F(max-min)/F0 at 10 µM | shares compounds with MrgX1 antag;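 active = duplicate-averaged calcium fluorescence ratio at least three times the standard deviation of buffer wells, a nonspecific response in parental cells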
HEK293 Ca counter = activity in parental HEK293 cells without MrgX1; parental HEK293 calcium flux, Fluo-4 fluorescence ratio; hits give high values; fluorescence ratio F(max-min)/F0 at 10 µM; shares compounds with MrgX1 antag; AID 624114; actives 0.4% (n = 4,000);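 active = calcium fluorescence ratio, averaged over duplicates, at least 3 SD of the buffer-well ratio, meaning a nonspecific response in receptor-free cells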;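 note: untransfected parental HEK293 lacking MrgX1 used as counterscreen for MrgX1 allosteric activators; fluorescence change taken during the second addition on a kinetic imager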
HEK293 Ca cntr2 = MrgX1 activator counter-screen hit in parental HEK293 cells. shares compounds with MrgX1 antag. Fluo-4 calcium fluorescence (FDSS); hits give high values. fluorescence ratio F(max-min)/F0 at 10 µM. actives 8.7% (n = 4,000);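 active = calcium fluorescence ratio at least three times the spread of buffer wells, meaning a non-specific response in parental cells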
Numbers stand for hits; 0 = inactive; - = no result given. Sampled rows, rich in hits. Any-hit rate of the full collection: about 3.5%.

SMILES	RGS4 inh	MrgX1 allo act	MrgX1 ag	RGS4 pot	MrgX1 antag	RGS4 activ val	RGS4 act ctr	MrgX1 antag conf	HEK293 Ca flux	HEK293 Ca counter	HEK293 Ca cntr2	others
Cc1ccc(C)c(N2CCN(C(=O)c3cc4c(C)nc5ccccc5c4o3)CC2)c1	0	0	0	-8.5	0	89	68	-	-	-	-
Cc1coc(C)c1C(=O)Nc1ccc2ccccc2c1	0	-	-	0	-	-	-	-	-	-	-
OCCCNc1ncnc2oc(-c3ccccc3)c(-c3ccccc3)c12	0	0	0	-8.37	-5.02	0	0	0	0	0	0
COc1cccc(NC(=O)Nc2nc(-c3ccc(OC)c(OC)c3)cs2)c1	0	0	0	-8.12	-7.03	92.5	84.8	22.2%	0	0	0
CCCOc1ccc(C(=O)NC(=S)NNC(=O)c2c(-c3ccccc3)noc2C)cc1	0	0	105	-10.9	0	92.0	82.3	-	0	0	115	MrgX1 ag confirm=689.8%
CCCc1ccc(Oc2cn[nH]c2-c2ccc(O)c(C)c2O)cc1	0	0	0	-9.09	-6.77	93.0	93.8	0	0	0	0
c1ccc(Cn2nnc3cnccc32)cc1	0	0	0	-8.45	-6.7	0	0	0	0	0	0
O=C(CN(C(=O)CCC(=O)Nc1nccs1)c1ccccc1F)NCCc1ccccc1	0	0	0	0	0	-	-	-	-	-	-
O=C(CSc1nc2ccccc2c2c1CCCC2)N1CCOCC1	0	18.6	0	-9.28	0	92.0	91.8	-	0	0	0	MrgX1 PAM conf=0
CC1(C)CC(=O)C2=C(C1)Nc1ccccc1NC2	0	0	34	-7.87	0	0	0	-	0	0	0	MrgX1 ag confirm=0
CSc1n[nH]c(NC2=CC(=O)CCC2)n1	0	0	0	-7.7	0	0	0	-	-	-	-
COc1ccccc1OCC(O)Cn1c(=N)n(Cc2ccccc2)c2ccccc21 (configuration not stated)	0	0	0	0	0	-	-	-	-	-	-
CCn1cc(C(=O)NC2CC(C)(C)Cc3c2cnn3-c2cccc(F)c2)cn1 (configuration not stated)	0	0	0	0	0	-	-	-	-	-	-
Cc1nnc(SCC(=O)Nc2cc(-c3cc(C)c(C)cc3C)nn2-c2ccccc2)s1	0	0	0	0	0	-	-	-	-	-	-
CCN(CC)c1ccc(/C=C/C(=O)c2cccnc2)cc1	0	0	0	0	0	-	-	-	-	-	-
CCCCc1ncc(CN2CCC(CC3CCCCO3)(C(=O)OCC)CC2)[nH]1 (configuration not stated)	0	0	0	0	0	-	-	-	-	-	-
COc1ccc(CC(=O)Nc2cccc(-c3nnc(-c4cccc(C)c4)o3)c2)cc1OC	0	0	0	-9.91	-12.4	93.5	93.8	5.5%	0	0	0
CCC(=O)N/N=C/c1ccc(-c2ccc([N+](=O)[O-])cc2)o1	0	0	0	0	0	-	-	-	-	-	-
CC(C)OCCCN(C)C1CCN(S(=O)(=O)c2ccc(-c3cc(C(F)(F)F)no3)s2)CC1	0	0	0	-7.7	0	49	84	-	-	-	-
COc1cc(C=O)ccc1OCCOCCOc1ccc(Cl)cc1	0	0	0	0	0	-	-	-	-	-	-

Screening data (PubChem)
